Reference: ChEMBL document CHEMBL3243962, “Antileukemic activity of derivatives of 1,2-dimethyl-3,4-bis(hydroxymethyl)-5-phenylpyrrole bis(N-methylcarbamate)” (J Med Chem, 1979)
Active and inactive are the calls of the source.

Columns and labels:
[1] = system: Salmonella typhimurium; assay: Antimicrobial activity against Salmonella typhimurium ATCC 14028 at 1 mg after 24 hrs by disk sensitivity assay; type: functional, organism-based; details: Salmonella enterica subsp. enterica serovar Typhimurium
Outline: (§1)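 Bacteria grown 24 h in trypticase soy broth; 1 mL used to seed a lawn on trypticase soy agar. Sterile 6 mm paper disks carrying 1 mg test compound placed on agar, incubated 24 h at 37 °C, then zone of inhibition around each disk measured.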

[2] = system: Serratia marcescens; assay: Antimicrobial activity against Serratia marcescens ATCC 8100 at 1 mg after 24 hrs by disk sensitivity assay; type: functional, organism-based; outline: as §1
[3] = system: Staphylococcus epidermidis; assay: Antimicrobial activity against Staphylococcus epidermidis ATCC 12228 at 1 mg after 24 hrs by disk sensitivity assay; type: functional, organism-based; outline: as §1
[4] = system: Escherichia coli; assay: Antimicrobial activity against Escherichia coli ATCC 25922 at 1 mg after 24 hrs by disk sensitivity assay; type: functional, organism-based; outline: as §1
[5] = system: Proteus vulgaris; assay: Antimicrobial activity against Proteus vulgaris ATCC 6380 at 1 mg after 24 hrs by disk sensitivity assay; type: functional, organism-based; outline: as §1
[6] = system: Mus musculus; assay: Toxicity in mouse P388 cells allografted CD2F1 mouse assessed as body weight loss at 100 mg/kg, ip of total 9 doses starting 24 hrs post tumor inoculation measured on day 5 of inoculation relative to control; type: organism-based; parameters: dose 100 mg/kg, route intraperitoneal; details: in vivo
Outline: (§2)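 Male CD2F1 mice inoculated ip with 6×10^6 P388 leukemia cells. Compounds given ip as distilled water–Tween 80 suspension, nine daily doses starting 24 h after inoculation; six mice per dose group. Treated-minus-control body-weight change (T − C) and toxicity-day survivors recorded on day 5 (4 days after first dose).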

[7] = system: Mus musculus; assay: Toxicity in mouse P388 cells allografted CD2F1 mouse assessed as body weight loss at 50 mg/kg, ip of total 9 doses starting 24 hrs post tumor inoculation measured on day 5 of inoculation relative to control; type: organism-based; parameters: dose 50 mg/kg, route intraperitoneal; details: in vivo; outline: as §2
[8] = system: Mus musculus; assay: Toxicity in mouse P388 cells allografted CD2F1 mouse assessed as body weight loss at 25 mg/kg, ip of total 9 doses starting 24 hrs post tumor inoculation measured on day 5 of inoculation relative to control; type: organism-based; parameters: dose 25 mg/kg, route intraperitoneal; details: in vivo; outline: as §2
[9] = system: Mus musculus; assay: Toxicity in mouse P388 cells allografted CD2F1 mouse assessed as body weight loss at 12.5 mg/kg, ip of total 9 doses starting 24 hrs post tumor inoculation measured on day 5 of inoculation relative to control; type: organism-based; parameters: dose 12.5 mg/kg, route intraperitoneal; details: in vivo; outline: as §2
[10] = system: Mus musculus; assay: Toxicity in mouse P388 cells allografted CD2F1 mouse assessed as body weight loss at 6.25 mg/kg, ip of total 9 doses starting 24 hrs post tumor inoculation measured on day 5 of inoculation relative to control; type: organism-based; parameters: dose 6.25 mg/kg, route intraperitoneal; details: in vivo; outline: as §2
[11] = system: Mus musculus; assay: Toxicity in mouse P388 cells allografted CD2F1 mouse assessed as mouse survival at 25 mg/kg, ip of total 9 doses starting 24 hrs post tumor inoculation measured on day 5 of inoculation relative to control; type: organism-based; parameters: dose 25 mg/kg, route intraperitoneal; details: in vivo
Outline: (§3)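 Male CD2F1 mice bearing ip P388 leukemia (6×10^6 cells) were dosed ip with nine daily doses in distilled water–Tween 80 suspension, starting 24 h after inoculation. Survivors per group of 6 were counted on day 5, i.e. 4 days after the first dose. Body-weight change of treated minus control mice was also recorded.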

[12] = system: Mus musculus; assay: Toxicity in mouse P388 cells allografted CD2F1 mouse assessed as mouse survival at 12.5 mg/kg, ip of total 9 doses starting 24 hrs post tumor inoculation measured on day 5 of inoculation relative to control; type: organism-based; parameters: dose 12.5 mg/kg, route intraperitoneal; details: in vivo; outline: as §3
[13] = system: Mus musculus; assay: Toxicity in mouse P388 cells allografted CD2F1 mouse assessed as mouse survival at 6.25 mg/kg, ip of total 9 doses starting 24 hrs post tumor inoculation measured on day 5 of inoculation relative to control; type: organism-based; parameters: dose 6.25 mg/kg, route intraperitoneal; details: in vivo; outline: as §3
[14] = system: Enterobacter cloacae; assay: Antimicrobial activity against Enterobacter cloacae ATCC 23355 at 1 mg after 24 hrs by disk sensitivity assay; type: functional, organism-based; outline: as §1
[15] = system: Klebsiella pneumoniae; assay: Antimicrobial activity against Klebsiella pneumoniae ATCC 23357 at 1 mg after 24 hrs by disk sensitivity assay; type: functional, organism-based; outline: as §1
[16] = system: Staphylococcus aureus; assay: Antimicrobial activity against Staphylococcus aureus ATCC 25923 at 1 mg after 24 hrs by disk sensitivity assay; type: functional, organism-based; outline: as §1
[17] = system: P388; assay: Antitumor activity against mouse P388 cells allografted in CD2F1 mouse assessed as increase in mouse survival at 50 mg/kg, ip of total 9 doses starting 24 hrs post tumor inoculation measured on day 5 of inoculation relative to control; type: functional; details: route intraperitoneal
Outline: (§4)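 Male CD2F1 mice inoculated ip with 6×10^6 P388 leukemia cells. Dosing was ip as a suspension in distilled water–Tween 80, nine daily doses starting 24 h after inoculation. Activity was read as median survival time of treated vs control mice (% T/C); % T/C ≥ 120 was considered significant. Groups were 6 mice.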

[18] = system: P388; assay: Antitumor activity against mouse P388 cells allografted in CD2F1 mouse assessed as increase in mouse survival at 25 mg/kg, ip of total 9 doses starting 24 hrs post tumor inoculation measured on day 5 of inoculation relative to control; type: functional; details: route intraperitoneal; outline: as §4
[19] = system: P388; assay: Antitumor activity against mouse P388 cells allografted in CD2F1 mouse assessed as increase in mouse survival at 12.5 mg/kg, ip of total 9 doses starting 24 hrs post tumor inoculation measured on day 5 of inoculation relative to control; type: functional; details: route intraperitoneal; outline: as §4
[20] = system: P388; assay: Antitumor activity against mouse P388 cells allografted in CD2F1 mouse assessed as increase in mouse survival at 6.25 mg/kg, ip of total 9 doses starting 24 hrs post tumor inoculation measured on day 5 of inoculation relative to control; type: functional; details: route intraperitoneal; outline: as §4
[21] = system: Mus musculus; assay: Toxicity in mouse P388 cells allografted CD2F1 mouse assessed as mouse survival at 50 mg/kg, ip of total 9 doses starting 24 hrs post tumor inoculation measured on day 5 of inoculation relative to control; type: organism-based; parameters: dose 50 mg/kg, route intraperitoneal; details: in vivo; outline: as §3
[22] = system: Mus musculus; assay: Toxicity in mouse P388 cells allografted CD2F1 mouse assessed as body weight loss at 40 mg/kg, ip of total 9 doses starting 24 hrs post tumor inoculation measured on day 5 of inoculation relative to control; type: organism-based; parameters: dose 40 mg/kg, route intraperitoneal; details: in vivo; outline: as §2
[23] = system: Mus musculus; assay: Toxicity in mouse P388 cells allografted CD2F1 mouse assessed as body weight loss at 20 mg/kg, ip of total 9 doses starting 24 hrs post tumor inoculation measured on day 5 of inoculation relative to control; type: organism-based; parameters: dose 20 mg/kg, route intraperitoneal; details: in vivo; outline: as §2
[24] = system: Mus musculus; assay: Toxicity in mouse P388 cells allografted CD2F1 mouse assessed as body weight loss at 10 mg/kg, ip of total 9 doses starting 24 hrs post tumor inoculation measured on day 5 of inoculation relative to control; type: organism-based; parameters: dose 10 mg/kg, route intraperitoneal; details: in vivo; outline: as §2
[25] = system: Mus musculus; assay: Toxicity in mouse P388 cells allografted CD2F1 mouse assessed as body weight loss at 5 mg/kg, ip of total 9 doses starting 24 hrs post tumor inoculation measured on day 5 of inoculation relative to control; type: organism-based; parameters: dose 5 mg/kg, route intraperitoneal; details: in vivo; outline: as §2
[26] = system: Mus musculus; assay: Toxicity in mouse P388 cells allografted CD2F1 mouse assessed as mouse survival at 20 mg/kg, ip of total 9 doses starting 24 hrs post tumor inoculation measured on day 5 of inoculation relative to control; type: organism-based; parameters: dose 20 mg/kg, route intraperitoneal; details: in vivo; outline: as §3
[27] = system: Mus musculus; assay: Toxicity in mouse P388 cells allografted CD2F1 mouse assessed as mouse survival at 10 mg/kg, ip of total 9 doses starting 24 hrs post tumor inoculation measured on day 5 of inoculation relative to control; type: organism-based; parameters: dose 10 mg/kg, route intraperitoneal; details: in vivo; outline: as §3
[28] = system: Mus musculus; assay: Toxicity in mouse P388 cells allografted CD2F1 mouse assessed as mouse survival at 5 mg/kg, ip of total 9 doses starting 24 hrs post tumor inoculation measured on day 5 of inoculation relative to control; type: organism-based; parameters: dose 5 mg/kg, route intraperitoneal; details: in vivo; outline: as §3
[29] = system: P388; assay: Antitumor activity against mouse P388 cells allografted in CD2F1 mouse assessed as increase in mouse survival at 40 mg/kg, ip of total 9 doses starting 24 hrs post tumor inoculation measured on day 5 of inoculation relative to control; type: functional; details: route intraperitoneal; outline: as §4
[30] = system: P388; assay: Antitumor activity against mouse P388 cells allografted in CD2F1 mouse assessed as increase in mouse survival at 20 mg/kg, ip of total 9 doses starting 24 hrs post tumor inoculation measured on day 5 of inoculation relative to control; type: functional; details: route intraperitoneal; outline: as §4
[31] = system: P388; assay: Antitumor activity against mouse P388 cells allografted in CD2F1 mouse assessed as increase in mouse survival at 10 mg/kg, ip of total 9 doses starting 24 hrs post tumor inoculation measured on day 5 of inoculation relative to control; type: functional; details: route intraperitoneal; outline: as §4
[32] = system: P388; assay: Antitumor activity against mouse P388 cells allografted in CD2F1 mouse assessed as increase in mouse survival at 5 mg/kg, ip of total 9 doses starting 24 hrs post tumor inoculation measured on day 5 of inoculation relative to control; type: functional; details: route intraperitoneal; outline: as §4
[33] = system: P388; assay: Antitumor activity against mouse P388 cells allografted in CD2F1 mouse assessed as increase in mouse survival at 100 mg/kg, ip of total 9 doses starting 24 hrs post tumor inoculation measured on day 5 of inoculation relative to control; type: functional; details: route intraperitoneal; outline: as §4

CNC(=O)OCc1c(COC(=O)NC)c(-c2ccc(C(C)(C)C)cc2)n(C)c1C
Activity [1]: inactive
Activity [2]: inactive
Activity [3]: inactive
Activity [4]: inactive
Activity [5]: inactive
Activity [6]: 4.4 g
Activity [7]: 5.1 g
Activity [8]: 4 g
Activity [9]: 3.8 g
Activity [10]: 2 g
Activity [11]: Non-toxic
Activity [12]: Non-toxic
Activity [13]: Non-toxic
Activity [14]: inactive
Activity [15]: inactive
Activity [16]: inactive
T/C [17]: 97%
T/C [18]: 158%
T/C [19]: 155%
T/C [20]: 152%

CNC(=O)OCc1c(COC(=O)NC)c(-c2ccc(Cl)cc2)n(C)c1C
Activity [6]: 7.5 g
Activity [7]: 5.7 g
Activity [8]: 4.4 g
Activity [9]: 3.2 g
Activity [10]: 3.4 g
Activity [21]: Non-toxic
Activity [11]: Non-toxic
Activity [12]: Non-toxic
Activity [13]: Non-toxic
T/C [17]: 165%
T/C [18]: 153%
T/C [19]: 155%
T/C [20]: 155%

CNC(=O)OCc1c(COC(=O)NC)c(-c2ccc(Br)cc2)n(C)c1C
Activity [22]: 5 g
Activity [23]: 2.8 g
Activity [24]: 2.8 g
Activity [25]: 1.8 g
Activity [26]: Non-toxic
Activity [27]: Non-toxic
Activity [28]: Non-toxic
T/C [29]: <75%
T/C [30]: 155%
T/C [31]: 146%
T/C [32]: 144%

CNC(=O)OCc1c(COC(=O)NC)c(-c2ccc([N+](=O)[O-])cc2)n(C)c1C
Activity [1]: inactive
Activity [2]: inactive
Activity [3]: inactive
Activity [4]: inactive
Activity [5]: inactive
Activity [6]: 4.4 g
Activity [7]: 6.6 g
Activity [8]: 5.5 g
Activity [9]: 4.1 g
Activity [10]: 2.9 g
Activity [11]: Non-toxic
Activity [12]: Non-toxic
Activity [13]: Non-toxic
Activity [14]: inactive
Activity [15]: inactive
Activity [16]: inactive
T/C [17]: < 90%
T/C [18]: <90%
T/C [19]: 169%
T/C [20]: 153%

CNC(=O)OCc1c(COC(=O)NC)c(-c2ccc(N)cc2)n(C)c1C
Activity [6]: 3.5 g
Activity [7]: 2.5 g
Activity [8]: 0.4 g
Activity [9]: 0.1 g
Activity [10]: 0.7 g
Activity [21]: Non-toxic
Activity [12]: Non-toxic
Activity [13]: Non-toxic
T/C [33]: 135%
T/C [17]: 119%
T/C [18]: 100%
T/C [19]: 98%
T/C [20]: 92%
